Results taken from ChEMBL document CHEMBL1137826, “A new class of acyclic 2-alkyl-1,1,2-triaryl (Z)-olefins as selective cyclooxygenase-2 inhibitors” (J Med Chem, 2004).

How the values were obtained:
Rattus norvegicus [1] = assay: Percent inhibition of 4% sodium chloride-induced abdominal constriction in rat after 30 min of 5 mg/kg oral dose of the compound; format: functional; details: Abdomen, 0.5 h
Procedure, shortened: (§1)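 Test compound given to rats orally at 5 mg/kg before 4% NaCl-induced writhing (abdominal constriction).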

Rattus norvegicus [2] = assay: Percent inhibition of 4% sodium chloride-induced abdominal constriction in rat after 60 min of 5 mg/kg oral dose of the compound; format: functional; details: Abdomen, 1 h; procedure, shortened: as §1
[3] = molecular target: T1, Prostaglandin G/H synthase 2 (Rattus norvegicus) (UniProt P35355)
T1 sequence (whole entry): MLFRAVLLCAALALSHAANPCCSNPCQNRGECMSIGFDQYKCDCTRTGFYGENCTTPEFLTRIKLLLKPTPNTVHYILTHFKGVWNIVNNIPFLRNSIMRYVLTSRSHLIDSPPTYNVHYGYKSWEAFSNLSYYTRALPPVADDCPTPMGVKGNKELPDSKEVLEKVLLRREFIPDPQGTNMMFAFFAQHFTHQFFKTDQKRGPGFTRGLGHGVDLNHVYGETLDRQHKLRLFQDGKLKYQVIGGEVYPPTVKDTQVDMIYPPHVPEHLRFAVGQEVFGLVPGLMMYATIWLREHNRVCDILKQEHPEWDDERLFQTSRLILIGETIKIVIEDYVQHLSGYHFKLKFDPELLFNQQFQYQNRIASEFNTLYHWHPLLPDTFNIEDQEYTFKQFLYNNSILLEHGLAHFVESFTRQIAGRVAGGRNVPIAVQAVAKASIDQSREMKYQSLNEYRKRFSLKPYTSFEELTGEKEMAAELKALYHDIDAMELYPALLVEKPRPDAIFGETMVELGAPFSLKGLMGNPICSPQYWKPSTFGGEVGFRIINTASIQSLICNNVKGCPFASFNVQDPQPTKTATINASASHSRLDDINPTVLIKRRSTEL

[4] = molecular target: T2, Prostaglandin G/H synthase 1 (Ovis aries, UniProt P05979); assay: In vitro inhibition of ovine prostaglandin G/H synthase 1
T2 sequence (P05979 whole entry): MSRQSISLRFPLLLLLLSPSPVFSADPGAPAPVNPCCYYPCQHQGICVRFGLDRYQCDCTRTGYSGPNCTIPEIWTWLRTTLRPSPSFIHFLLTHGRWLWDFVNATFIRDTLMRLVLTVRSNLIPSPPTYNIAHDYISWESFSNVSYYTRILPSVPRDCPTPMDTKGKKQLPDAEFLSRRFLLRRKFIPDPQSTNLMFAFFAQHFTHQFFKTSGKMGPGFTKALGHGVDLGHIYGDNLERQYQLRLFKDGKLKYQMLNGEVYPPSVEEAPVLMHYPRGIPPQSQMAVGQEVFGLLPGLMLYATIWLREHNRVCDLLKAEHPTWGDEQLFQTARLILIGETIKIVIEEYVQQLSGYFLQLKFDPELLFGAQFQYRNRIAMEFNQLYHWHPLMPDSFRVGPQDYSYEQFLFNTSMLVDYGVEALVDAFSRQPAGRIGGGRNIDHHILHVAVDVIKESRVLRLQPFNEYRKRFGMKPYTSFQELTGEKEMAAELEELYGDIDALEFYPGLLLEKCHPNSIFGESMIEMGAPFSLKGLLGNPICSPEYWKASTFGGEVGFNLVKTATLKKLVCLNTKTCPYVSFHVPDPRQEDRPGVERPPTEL

Rattus norvegicus [5] = organism: Rattus norvegicus; assay: animal or person; details: Abdomen, po, 0.5 h, read-out: Inhibition

| Compound | inhibition in vivo at 5 mg/kg (Rattus norvegicus [1]) [%] | inhibition in vivo at 5 mg/kg (Rattus norvegicus [2]) [%] | ID50 [3] [mg/kg] | IC50 [4] [µM] | inhibition in vivo at 50 mg/kg (Rattus norvegicus [5]) [%] |
| --- | --- | --- | --- | --- | --- |
| CCCCCC/C(=C(\c1ccccc1)c1ccc(S(C)(=O)=O)cc1)c1ccccc1 | 33.3 | 35.4 | 1.1 | > 100 | – |
| CCCC/C(=C(\c1ccccc1)c1ccc(S(C)(=O)=O)cc1)c1ccccc1 | – | – | – | 30 | – |
| CCCCCCCC/C(=C(\c1ccccc1)c1ccc(S(C)(=O)=O)cc1)c1ccccc1 | – | – | – | > 100 | – |
| CC/C(=C(\c1ccccc1)c1ccc(S(C)(=O)=O)cc1)c1ccc(OC(C)=O)cc1 | 60 | 57.5 | 1.3 | 0.25 | – |
| Cc1ccc(-c2cc(C(F)(F)F)nn2-c2ccc(S(N)(=O)=O)cc2)cc1 [CELECOXIB] | – | – | – | – | 69.3 |
| CC/C(=C(\c1ccccc1)c1ccc(S(C)(=O)=O)cc1)c1ccccc1 | 38.8 | 50 | 1.9 | > 100 | – |
| CCC/C(=C(\c1ccccc1)c1ccc(S(C)(=O)=O)cc1)c1ccccc1 | – | – | – | > 100 | – |
| CCCC/C(=C(\c1ccccc1)c1ccc(S(C)(=O)=O)cc1)c1ccc(OC(C)=O)cc1 | – | – | – | > 100 | – |
